From ChEMBL document CHEMBL5096186, “Design, Synthesis, and Biological Evaluation of Novel Pyrimido[4,5-b]indole Derivatives Against Gram-Negative Multidrug-Resistant Pathogens” (J Med Chem, 2021)
≈ marks a conversion by molar mass, not a printed value.

Assays:
Escherichia coli [1] = assay: Antibacterial activity against ESBL-producing multidrug resistant Escherichia coli assessed as reduction in bacterial growth incubated for 18 to 20 hrs by CLSI based microdilution method; assay type: functional; conditions: time 18-20 hrs
How it was run: (§1)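 Broth microdilution per CLSI. Compounds dissolved in DMSO (levofloxacin and meropenem in water) as 64 μg/mL stock, then serial twofold dilutions in broth giving 64 to 0.008 μg/mL. […] Clinical isolates tested as several strains per group; racemic GP-1 served as positive control; values given as MIC ranges.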

Pseudomonas aeruginosa [2] = assay: Antibacterial activity against wild type Pseudomonas aeruginosa ATCC 27853 assessed as reduction in bacterial growth incubated for 18 to 20 hrs by CLSI based microdilution method; assay type: functional; conditions: time 18-20 hrs
How it was run: (§2)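 CLSI broth microdilution. Compounds in DMSO (levofloxacin and meropenem in water), serial twofold dilutions in broth, 64 to 0.008 μg/mL. […] Results reported as MIC ranges across strains.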

Acinetobacter baumannii [3] = assay: Antibacterial activity against wild type Acinetobacter baumannii NCTC 13304 assessed as reduction in bacterial growth incubated for 18 to 20 hrs by CLSI based microdilution method; assay type: functional; conditions: time 18-20 hrs; how it was run: as §1
Escherichia coli [4] = assay: Antibacterial activity against multidrug resistant wild type Escherichia coli ATCC BAA-2340 assessed as reduction in bacterial growth incubated for 18 to 20 hrs by CLSI based microdilution method; assay type: functional; conditions: time 18-20 hrs; how it was run: as §1
Acinetobacter baumannii [5] = assay: Antibacterial activity agains OXA23-producing multidrug resistant Acinetobacter baumannii assessed as reduction in bacterial growth incubated for 18 to 20 hrs by CLSI based microdilution method; assay type: functional; conditions: time 18-20 hrs; how it was run: as §1
Klebsiella pneumoniae [6] = assay: Antibacterial activity against KPC2-producing multidrug resistant Klebsiella pneumoniae assessed as reduction in bacterial growth incubated for 18 to 20 hrs by CLSI based microdilution method; assay type: functional; conditions: time 18-20 hrs; how it was run: as §1
Klebsiella pneumoniae [7] = assay: Antibacterial activity agains wild type Klebsiella pneumoniae ATCC BAA-1705 assessed as reduction in bacterial growth incubated for 18 to 20 hrs by CLSI based microdilution method; assay type: functional; conditions: time 18-20 hrs; how it was run: as §2
Escherichia coli [8] = assay: Antibacterial activity against multidrug resistant wild type Escherichia coli NCTC 13353 assessed as reduction in bacterial growth incubated for 18 to 20 hrs by CLSI based microdilution method; assay type: functional; conditions: time 18-20 hrs; how it was run: as §1
[9] = target: Voltage-gated inwardly rectifying potassium channel KCNH2 (Homo sapiens, UniProt Q12809); assay: Inhibition of hERG potassium channel assessed as […] at -80 mV holding potential incubated for 120 seconds by whole cell-automated voltage clamp analysis assay; assay type: toxicity
How it was run: (§3)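 Automated whole-cell patch clamp, holding potential −80 mV. Voltage protocol applied every 20 s. Baseline set with external solution containing 0.1% DMSO and stabilised 3 min. Compound applied until steady state, at least 3 min, then washout. Maximum tested concentration 40 μM, or 3 μM for cisapride as positive control.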

Pseudomonas aeruginosa [10] = assay: Antibacterial activity against multidrug resistant Pseudomonas aeruginosa strains 15 1 to 3 assessed as reduction in bacterial growth incubated for 18 to 20 hrs by CLSI based microdilution method; assay type: functional; conditions: time 18-20 hrs; how it was run: as §1
Escherichia coli [11] = assay: Antibacterial activity against Escherichia coli ATCC 35218 strains 15 1 to 3 assessed as reduction in bacterial growth incubated for 18 to 20 hrs by CLSI based microdilution method; assay type: functional; conditions: time 18-20 hrs; how it was run: as §2
[12] = Cytotoxicity against human L02 cells assessed as cell viability measured for 48 hrs by CCK-8 assay; assay type: toxicity, cell-based
How it was run: (§4)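 Cells seeded at 1 × 10⁴ per well and grown for 48 h. Then exposed to test articles at 1–200 μM for another 48 h (n = 6). Viability by CCK-8 added for 2 h, absorbance read at 450 nm. CC50 calculated and reported as the mean.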

Escherichia coli [13] = assay: Antibacterial activity against ESBL-producing Escherichia coli ATCC 35218 strains 15 1 to 3 assessed as reduction in bacterial growth incubated for 18 to 20 hrs by CLSI based microdilution method; assay type: functional; conditions: time 18-20 hrs; how it was run: as §2
[14] = system: Staphylococcus epidermidis; assay: Antibacterial activity against methicillin-sensitive Staphylococcus epidermidis strains 15 1 to 4 assessed as reduction in bacterial growth incubated for 18 to 20 hrs by CLSI based microdilution method; assay type: functional; conditions: time 18-20 hrs; how it was run: as §1
[15] = Cytotoxicity against human HEK293 cells assessed as cell viability measured for 48 hrs by CCK-8 assay; assay type: toxicity, cell-based; how it was run: as §4
Staphylococcus aureus = assay: Antibacterial activity against methicillin-sensitive Staphylococcus aureus strains 15 1 to 4 assessed as reduction in bacterial growth incubated for 18 to 20 hrs by CLSI based microdilution method; assay type: functional; conditions: time 18-20 hrs; how it was run: as §1
Pseudomonas aeruginosa [16] = assay: Antibacterial activity against IMP4-producing multidrug resistant Pseudomonas aeruginosa assessed as reduction in bacterial growth incubated for 18 to 20 hrs by CLSI based microdilution method; assay type: functional; conditions: time 18-20 hrs; how it was run: as §1
Klebsiella pneumoniae [17] = assay: Antibacterial activity agains wild type Klebsiella pneumoniae ATCC BAA-2470 assessed as reduction in bacterial growth incubated for 18 to 20 hrs by CLSI based microdilution method; assay type: functional; conditions: time 18-20 hrs; how it was run: as §1
[18] = target: hERG (KCNH2) potassium channel (Homo sapiens, UniProt Q12809); assay: Inhibition of hERG potassium channel assessed as maximum inhibition rate at 40 uM at -80 mV holding potential incubated for 120 seconds by whole cell-automated voltage clamp analysis assay relative to control; assay type: toxicity; conditions: time 120 sec; how it was run: as §3
[19] = Elimination half life in Sprague-Dawley rat at 4 mg/kg, iv measured upto 24 hrs by LC-MS/MS analysis; assay type: ADME, organism-based; conditions: in vivo, read-out: beta t1/2 (converted)
How it was run: (§5)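 Male Sprague-Dawley rats, n = 3 per group, single intravenous dose. For 4 mg/kg: 180–280 g rats, vehicle 5% DMSO + 5% EtOH + 40% PEG300 + 50% saline, blood from the retrobulbar vein at 0.05–24 h. For 5 and 20 mg/kg: 180–300 g rats, vehicle 5% DMSO + 5% solutol + 90% saline, sampled at 0.083–24 h. Plasma quantified by LC/MS/MS. Parameters from mean plasma concentration by noncompartmental analysis; values are mean ± standard deviation.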

[20] = Metabolic stability in human liver microsome assessed as metabolic bioavailability at 0.1 uM in presence of NADPH incubated upto 60 mins by LC-MS/MS analysis; assay type: ADME; conditions: liver microsomes
How it was run: (§6)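 Compound at 0.1 μM final, in 0.01% DMSO with 0.005% BSA. Incubated with rat or human liver microsomes at 0.33 mg/mL in 0.1 M Tris-HCl, pH 7.4, with 5 mM MgCl₂ and 1 mM NADPH, at 37 °C. Samples at 0, 7, 17, 30 and 60 min quenched with cold methanol and analysed by LC-MS/MS. Half-life, Cl_int and MF% derived as previously described.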

[21] = Metabolic stability in rat liver microsome assessed as elimination half life at 0.1 uM in presence of NADPH incubated upto 60 mins by LC-MS/MS analysis; assay type: ADME; conditions: liver microsomes, read-out: beta t1/2; how it was run: as §6
[22] = Metabolic stability in human liver microsome assessed as intrinsic clearance at 0.1 uM in presence of NADPH incubated upto 60 mins by LC-MS/MS analysis; assay type: ADME; conditions: microsomes, 1 h; how it was run: as §6
[23] = AUC (0 to infinity) in Sprague-Dawley rat at 4 mg/kg, iv measured upto 24 hrs by LC-MS/MS analysis; assay type: ADME, organism-based; design: time < 24 hrs, dose 4 mg/kg, route iv; conditions: in vivo; how it was run: as §5
[24] = MRT in Sprague-Dawley rat at 4 mg/kg, iv measured upto 24 hrs by LC-MS/MS analysis; assay type: ADME, organism-based; conditions: in vivo; how it was run: as §5
[25] = Clearance in Sprague-Dawley rat at 4 mg/kg, iv measured upto 24 hrs by LC-MS/MS analysis; assay type: ADME, organism-based; conditions: in vivo; how it was run: as §5
[26] = Metabolic stability in human liver microsome assessed as elimination half life at 0.1 uM in presence of NADPH incubated upto 60 mins by LC-MS/MS analysis; assay type: ADME; conditions: liver microsomes, read-out: beta t1/2; how it was run: as §6
[27] = Metabolic stability in rat liver microsome assessed as metabolic bioavailability at 0.1 uM in presence of NADPH incubated upto 60 mins by LC-MS/MS analysis; assay type: ADME; conditions: liver microsomes; how it was run: as §6
[28] = Volume of distribution at the steady state in Sprague-Dawley rat at 4 mg/kg, iv measured upto 24 hrs by LC-MS/MS analysis; assay type: ADME, organism-based; conditions: in vivo, read-out: Vdss; how it was run: as §5
[29] = Metabolic stability in rat liver microsome assessed as intrinsic clearance at 0.1 uM in presence of NADPH incubated upto 60 mins by LC-MS/MS analysis; assay type: ADME; conditions: microsomes, 1 h; how it was run: as §6

Sequence of hERG (KCNH2) potassium channel (Q12809 whole entry): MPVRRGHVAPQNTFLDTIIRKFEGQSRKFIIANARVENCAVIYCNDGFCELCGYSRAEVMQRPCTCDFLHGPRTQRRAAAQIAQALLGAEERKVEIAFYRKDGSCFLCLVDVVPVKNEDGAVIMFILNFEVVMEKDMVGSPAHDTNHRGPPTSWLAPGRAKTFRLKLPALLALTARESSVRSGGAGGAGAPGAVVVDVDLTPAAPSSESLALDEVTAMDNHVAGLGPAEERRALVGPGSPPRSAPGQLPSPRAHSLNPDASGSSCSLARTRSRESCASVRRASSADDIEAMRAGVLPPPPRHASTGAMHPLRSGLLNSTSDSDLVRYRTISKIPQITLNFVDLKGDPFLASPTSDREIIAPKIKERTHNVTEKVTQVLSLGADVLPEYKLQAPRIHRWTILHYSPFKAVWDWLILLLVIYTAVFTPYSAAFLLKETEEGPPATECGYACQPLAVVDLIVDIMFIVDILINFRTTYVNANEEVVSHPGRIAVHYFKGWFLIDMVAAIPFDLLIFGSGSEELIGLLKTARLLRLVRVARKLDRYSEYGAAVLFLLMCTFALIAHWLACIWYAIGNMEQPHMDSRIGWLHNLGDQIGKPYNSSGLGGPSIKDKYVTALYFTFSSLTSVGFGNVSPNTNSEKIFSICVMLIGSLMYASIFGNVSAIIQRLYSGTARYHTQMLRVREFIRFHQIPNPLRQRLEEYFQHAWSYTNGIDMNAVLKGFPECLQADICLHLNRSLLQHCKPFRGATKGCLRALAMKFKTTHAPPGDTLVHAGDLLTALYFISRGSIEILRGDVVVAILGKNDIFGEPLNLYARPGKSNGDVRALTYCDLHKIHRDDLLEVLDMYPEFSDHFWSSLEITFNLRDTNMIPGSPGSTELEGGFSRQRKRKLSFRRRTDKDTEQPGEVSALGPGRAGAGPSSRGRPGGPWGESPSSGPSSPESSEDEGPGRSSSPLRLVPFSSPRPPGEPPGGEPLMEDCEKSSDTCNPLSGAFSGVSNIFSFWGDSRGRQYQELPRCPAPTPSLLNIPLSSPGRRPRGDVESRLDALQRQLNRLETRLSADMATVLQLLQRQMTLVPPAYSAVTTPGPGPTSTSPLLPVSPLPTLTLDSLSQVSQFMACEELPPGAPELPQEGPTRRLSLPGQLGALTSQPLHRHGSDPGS
Sequence of Voltage-gated inwardly rectifying potassium channel KCNH2 (Q12809 whole entry): as above

Structure (SMILES) | MIC (Escherichia coli [1]) | MIC (Pseudomonas aeruginosa [2]) | MIC (Acinetobacter baumannii [3]) | MIC (Escherichia coli [4]) | MIC (Acinetobacter baumannii [5]) | MIC (Klebsiella pneumoniae [6]) | MIC (Klebsiella pneumoniae [7]) | MIC (Escherichia coli [8]) | IC50 [9] | MIC (Pseudomonas aeruginosa [10]) | MIC (Escherichia coli [11]) | MIC (Escherichia coli [13]) | MIC [14] | MIC (Staphylococcus aureus) | MIC (Pseudomonas aeruginosa [16]) | MIC (Klebsiella pneumoniae [17]) | inhibition at 2 min, 40 µM [18] | half-life [19] | Fh at 1 h, 0.1 µM [20] | half-life at 0.1 µM [21] | also measured
C=CCC(CN)=C1CN(c2nc(Oc3cnc(C)nc3)nc3[nH]c4c(NC)cc(F)cc4c23)C1 | 0.5 µg/mL (≈ 1.09 µM) | 4 µg/mL (≈ 8.69 µM) | 0.25 µg/mL (≈ 0.543 µM) | 0.5 µg/mL (≈ 1.09 µM) | 0.25 µg/mL (≈ 0.543 µM) | 2 µg/mL (≈ 4.34 µM) | 4 µg/mL (≈ 8.69 µM) | 0.25 µg/mL (≈ 0.543 µM) | > 40 µM | 1 µg/mL (≈ 2.17 µM) | 0.06 µg/mL (≈ 0.13 µM) | 0.125 µg/mL (≈ 0.271 µM) | < 0.008 µg/mL | < 0.008 µg/mL | 8 µg/mL (≈ 17.4 µM) | 2 µg/mL (≈ 4.34 µM) | 49.1% |  |  |  | CC50 at 48 h [12]: 6.99 µM; CC50 at 48 h [15]: 29 µM
CNc1cc(F)cc2c1[nH]c1nc(Oc3cnc(C)nc3)nc(N3CC(=C(C)C(C)N)C3)c12 (racemic) | 0.5 µg/mL (≈ 1.11 µM) | 2 µg/mL (≈ 4.46 µM) | 0.5 µg/mL (≈ 1.11 µM) | 0.5 µg/mL (≈ 1.11 µM) | 0.25 µg/mL (≈ 0.557 µM) | 2 µg/mL (≈ 4.46 µM) | 8 µg/mL (≈ 17.8 µM) | 0.25 µg/mL (≈ 0.557 µM) | > 40 µM | 1 µg/mL (≈ 2.23 µM) | 0.25 µg/mL (≈ 0.557 µM) | 0.5 µg/mL (≈ 1.11 µM) | < 0.008 µg/mL | < 0.008 µg/mL | 4 µg/mL (≈ 8.92 µM) | 2 µg/mL (≈ 4.46 µM) | 37% | 5.7 h | 82.2% | 0.278 h | CLH [22]: 4.25 mL/min/g; AUC(0-inf) [23]: 1510 ng·h/mL; MRT [24]: 4.7 h; clearance [25]: 44.1 mL/min/kg; half-life at 0.1 µM [26]: 8.23 h; Fh at 1 h, 0.1 µM [27]: 26.1%; Vd [28]: 12.3 L/kg; CLH [29]: 126 mL/min/g
CNc1cc(F)cc2c1[nH]c1nc(Oc3cnc(C)nc3)nc(N3CC(=CC(C)N)C3)c12 (stereo not given) | 1 µg/mL (≈ 2.3 µM) | 4 µg/mL (≈ 9.21 µM) | 0.5 µg/mL (≈ 1.15 µM) | 1 µg/mL (≈ 2.3 µM) | 0.5 µg/mL (≈ 1.15 µM) | 4 µg/mL (≈ 9.21 µM) | 8 µg/mL (≈ 18.4 µM) | 0.5 µg/mL (≈ 1.15 µM) | > 40 µM | 0.5 µg/mL (≈ 1.15 µM) | 0.06 µg/mL (≈ 0.138 µM) | 0.125 µg/mL (≈ 0.288 µM) | < 0.008 µg/mL | < 0.008 µg/mL | 8 µg/mL (≈ 18.4 µM) | 4 µg/mL (≈ 9.21 µM) | 32.3% | 9 h | 50% | 0.2 h | CLH [22]: 19.6 mL/min/g; AUC(0-inf) [23]: 836 ng·h/mL; MRT [24]: 6.8 h; clearance [25]: 81.5 mL/min/kg; half-life at 0.1 µM [26]: 1.78 h; Fh at 1 h, 0.1 µM [27]: 19.7%; Vd [28]: 33.4 L/kg; CLH [29]: 180.9 mL/min/g
